Reference: publication PMC11260088 (Proceedings of the National Academy of Sciences of the …, 2024)
Bridge positions count the residues as written; N and C are the ends. Square brackets hold non-standard residues; d marks the D form. Peptide text beside a SMILES is read from it. * marks the point of attachment. X1 = CC[C@H](C)CCCCC(=O)*; Dab = NCC[C@H](N)C(=O)O

How the values were obtained:
E. coli ATCC 25922 = experiment: MIC, broth microdilution; assay type: cell-based; settings: LB + 0.3 mM ZnSO4, 37 °C, 18 h, median of min. triplicates
Outline: (§1)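 Strains from glycerol stocks were grown overnight on blood agar at 37 °C. Single colonies went into TSB and grew to OD600 0.5, then were diluted 100-fold in LB + 0.3 mM ZnSO4 to 10^6 CFU/mL. Two-fold serial dilutions of test compound were made in triplicate in the same medium and mixed 1:1 with inoculum. Plates ran 18 h at 37 °C at 600 rpm. MIC was the median of at least triplicates, read visually.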

E. faecium E155 (vanA) = experiment: MIC, broth microdilution; assay type: cell-based, Enterococcus faecium
Outline: as §1

E. faecium E0013 (vanA) = experiment: MIC, broth microdilution; assay type: cell-based; settings: LB + 0.3 mM ZnSO4
Outline: as §1

E. faecium E0072 (vanA) = experiment: MIC, broth microdilution; assay type: cell-based; settings: LB + 0.3 mM ZnSO4
Outline: as §1

E. faecium E0300 (vanA) = experiment: MIC, broth microdilution; assay type: cell-based; settings: LB + 0.3 mM ZnSO4
Outline: as §1

E. faecium E0321 (vanA) = experiment: MIC, broth microdilution; assay type: cell-based; settings: LB + 0.3 mM ZnSO4
Outline: as §1

E. faecium E0333 (vanA) = experiment: MIC, broth microdilution; assay type: cell-based; settings: LB + 0.3 mM ZnSO4
Outline: as §1

E. faecium E0341 (vanA) = experiment: MIC, broth microdilution; assay type: cell-based; settings: LB + 0.3 mM ZnSO4
Outline: as §1

E. faecium E0506 (vanA) = experiment: MIC, broth microdilution; assay type: cell-based; settings: LB + 0.3 mM ZnSO4
Outline: as §1

E. faecium E0745 (vanA) = experiment: MIC, broth microdilution; assay type: cell-based; settings: LB + 0.3 mM ZnSO4
Outline: as §1

E. faecium E1130 (vanA) = experiment: MIC, broth microdilution; assay type: cell-based; settings: LB + 0.3 mM ZnSO4
Outline: as §1

E. faecium E1441 (vanA) = experiment: MIC, broth microdilution; assay type: cell-based; settings: LB + 0.3 mM ZnSO4
Outline: as §1

E. faecium E1679 (vanA) = experiment: MIC, broth microdilution; assay type: cell-based; settings: LB + 0.3 mM ZnSO4
Outline: as §1

E. faecium E1763 (vanA) = experiment: MIC, broth microdilution; assay type: cell-based; settings: LB + 0.3 mM ZnSO4
Outline: as §1

E. faecium E2297 (vanA) = experiment: MIC, broth microdilution; assay type: cell-based; settings: LB + 0.3 mM ZnSO4
Outline: as §1

E. faecium E2373 (vanA) = experiment: MIC, broth microdilution; assay type: cell-based; settings: LB + 0.3 mM ZnSO4
Outline: as §1

E. faecium E6016 (vanA) = experiment: MIC, broth microdilution; assay type: cell-based; settings: LB + 0.3 mM ZnSO4
Outline: as §1

E. faecium E7312 (vanA) = experiment: MIC, broth microdilution; assay type: cell-based; settings: LB + 0.3 mM ZnSO4
Outline: as §1

E. faecium E7319 (vanA) = experiment: MIC, broth microdilution; assay type: cell-based; settings: LB + 0.3 mM ZnSO4
Outline: as §1

E. faecium E7413 (vanA) = experiment: MIC, broth microdilution; assay type: cell-based; settings: LB + 0.3 mM ZnSO4
Outline: as §1

[1] = system: panel of E. faecium clinical isolates carrying the vanA vancomycin resistance gene; experiment: MIC50 / MIC90 over the VRE panel; assay type: cell-based
B. subtilis 168 = experiment: Membrane fluidity, DiIC12 staining; assay type: cell-based; settings: 5 × MIC, DiIC12, 0.3 mM ZnSO4, 30 °C, 0 to 60 min
Outline: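 B. subtilis 168 overnight cultures were diluted 1:200 into LB containing 1% DMSO and 2 µg/mL DiIC12. At OD600 0.3 cells were washed in dye-free medium and given 0.3 mM ZnSO4, then treated at 5× MIC, with daptomycin as positive control. Incubation was at 30 °C and 850 rpm, sampling at 0–60 min for fluorescence microscopy on agarose slides. Representative of three independent experiments.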

[2] = degradation product of bacitracin; cited from earlier work
[3] = calculated over 19 vanA E. faecium clinical isolates, LB + 0.3 mM ZnSO4

CC[C@H](C)CCCCC(=O)N[C@@H](CCN)C(=O)N[C@H](C(=O)N[C@@H](CCN)C(=O)N[C@H]1CCNC(=O)[C@H]([C@@H](C)O)NC(=O)[C@H](CCN)NC(=O)[C@H](CCN)NC(=O)[C@H](CC(C)C)NC(=O)[C@@H](Cc2ccccc2)NC(=O)[C@H](CCN)NC1=O)[C@@H](C)O [Polymyxin B] (X1-[Dab]T[Dab][Dab][Dab][dF]L[Dab][Dab]T; lactam 4-C (inferred); N-terminus assumed)
MIC E. coli ATCC 25922 (E. coli ATCC 25922): 2 µg/mL

CN[C@H](CC(C)C)C(=O)N[C@H]1C(=O)N[C@@H](CC(N)=O)C(=O)N[C@H]2C(=O)N[C@H]3C(=O)N[C@H](C(=O)N[C@H](C(=O)O)c4cc(O)cc(O)c4-c4cc3ccc4O)[C@H](O)c3ccc(c(Cl)c3)Oc3cc2cc(c3O[C@@H]2O[C@H](CO)[C@@H](O)[C@H](O)[C@H]2O[C@H]2C[C@](C)(N)[C@H](O)[C@H](C)O2)Oc2ccc(cc2Cl)[C@H]1O [Vancomycin]
MIC E. faecium E155 vanA (E. faecium E155 (vanA); LB + 0.3 mM ZnSO4, 37 °C, 18 h, median of min. triplicates): >64 µg/mL
MIC E. faecium E155 vanA (E. faecium E155 (vanA); Table 2, LB + 0.3 mM ZnSO4): >64 µg/mL
MIC E. faecium E0013 vanA (E. faecium E0013 (vanA)): >64 µg/mL
MIC E. faecium E0072 vanA (E. faecium E0072 (vanA)): >64 µg/mL
MIC E. faecium E0300 vanA (E. faecium E0300 (vanA)): >64 µg/mL
MIC E. faecium E0321 vanA (E. faecium E0321 (vanA)): >64 µg/mL
MIC E. faecium E0333 vanA (E. faecium E0333 (vanA)): >64 µg/mL
MIC E. faecium E0341 vanA (E. faecium E0341 (vanA)): >64 µg/mL
MIC E. faecium E0506 vanA (E. faecium E0506 (vanA)): >64 µg/mL
MIC E. faecium E0745 vanA (E. faecium E0745 (vanA)): >64 µg/mL
MIC E. faecium E1130 vanA (E. faecium E1130 (vanA)): >64 µg/mL
MIC E. faecium E1441 vanA (E. faecium E1441 (vanA)): >64 µg/mL
MIC E. faecium E1679 vanA (E. faecium E1679 (vanA)): >64 µg/mL
MIC E. faecium E1763 vanA (E. faecium E1763 (vanA)): >64 µg/mL
MIC E. faecium E2297 vanA (E. faecium E2297 (vanA)): >64 µg/mL
MIC E. faecium E2373 vanA (E. faecium E2373 (vanA)): >64 µg/mL
MIC E. faecium E6016 vanA (E. faecium E6016 (vanA)): >64 µg/mL
MIC E. faecium E7312 vanA (E. faecium E7312 (vanA)): >64 µg/mL
MIC E. faecium E7319 vanA (E. faecium E7319 (vanA)): >64 µg/mL
MIC E. faecium E7413 vanA (E. faecium E7413 (vanA)): >64 µg/mL
MIC for vancomycin, all strains of the vanA VRE selection ([1]; broader selection of VRE strains all carrying the vanA gene): ≥ 64 µg/mL
MIC50 [1, 3]: >64 µg/mL
MIC90 [1, 3]: >64 µg/mL

Bacitracin
formation of regions of increased fluidity (RIF) (B. subtilis 168): to a much lesser degree

Bacitracin F
nephrotoxicity [2]: nephrotoxic
